Measured values from ChEMBL document CHEMBL1127791, “Design, synthesis, and biological evaluation of cosalane, a novel anti-HIV agent which inhibits multiple features of virus reproduction” (J Med Chem, 1994).

How the values were obtained:
[1] = system: Human immunodeficiency virus; assay: Effective concentration required for antiviral activity against HIV strain WOME (syncytia inducing) by XTT assay; format: functional, organism-based; settings: Human immunodeficiency virus 1
[2] = system: Human immunodeficiency virus; assay: Effective concentration required for antiviral activity against HIV strain 214 by XTT assay; format: functional, organism-based; settings: Human immunodeficiency virus 1
Procedure, shortened: (§1)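 CEM-SS cells, 5000/well in RPMI 1640 with 5% FBS, 2 mM L-glutamine and gentamycin, were infected with each HIV strain at MOI 0.01 with serially diluted drug. They were incubated 6 days at 37 °C in 5% CO₂. Viability was read by XTT, and EC₅₀ for protection from virus-induced killing was calculated.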

MT2 = assay: Effective concentration required for antiviral activity against HIV strain IIIB in MT-2 cells by XTT assay; format: functional, cell-based; settings: Homo sapiens
Procedure, shortened: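 HIV-1 IIIB was tested in MT-2 cells in a microtiter XTT cytopathicity assay. Serially diluted drug was added to cells infected at MOI 0.01 and incubated 6 days at 37 °C in 5% CO₂. EC₅₀ for cellular protection was calculated from XTT viability.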

[3] = system: Human immunodeficiency virus; assay: Effective concentration required for antiviral activity against HIV strain G by XTT assay; format: functional, organism-based; settings: Human immunodeficiency virus 1; procedure, shortened: as §1
[4] = system: Human immunodeficiency virus; assay: Effective concentration required for antiviral activity against HIV strain BAKI (syncytia inducing) by XTT assay; format: functional, organism-based; settings: Human immunodeficiency virus 1
[5] = system: Human immunodeficiency virus; assay: Effective concentration required for antiviral activity against HIV strain MN by XTT assay; format: functional, organism-based; settings: Human immunodeficiency virus 1; procedure, shortened: as §1
[6] = system: Human immunodeficiency virus; assay: Effective concentration required for antiviral activity against HIV strain SKI by XTT assay; format: functional, organism-based; settings: Human immunodeficiency virus 1; procedure, shortened: as §1
[7] = system: Human immunodeficiency virus; assay: Effective concentration required for antiviral activity against HIV strain A17 (pyridinone-resistant strain) by XTT assay; format: functional, organism-based; settings: Human immunodeficiency virus 1; procedure, shortened: as §1
[8] = system: Human immunodeficiency virus; assay: Effective concentration required for antiviral activity against HIV strain RF by XTT assay; format: functional, organism-based; settings: Human immunodeficiency virus 1; procedure, shortened: as §1
PBL = assay: Effective concentration required for antiviral activity against lymphocyte cell line of PBL cells of Human by […]; format: functional, cell-based
Procedure, shortened: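 PHA-stimulated fresh human PBLs were infected with clinical HIV-1 isolate WEJO in the presence of drug. Culture supernatants were assayed for RT and/or p24 by antigen-capture ELISA to give EC₅₀.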

U-937 = assay: Effective concentration required for antiviral activity against Macrophage cell line of U937 cells of Human by XTT assay; format: functional, cell-based
Procedure, shortened: (§2)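 Human T, B or macrophage-type cell lines were infected with HIV-1 RF in complete RPMI medium with serially diluted drug and cultured 6 days at 37 °C. Inhibition was read by XTT in cytopathically infected cells, or by supernatant RT activity or p24 ELISA in noncytopathically infected cells. EC₅₀ was calculated.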

[9] = system: Human immunodeficiency virus; assay: Effective concentration required for antiviral activity against HIV strain LAV by XTT assay; format: functional, organism-based; settings: Human immunodeficiency virus 1; procedure, shortened: as §1
[10] = system: Human immunodeficiency virus; assay: Effective concentration required for antiviral activity against HIV strain MCK by XTT assay; format: functional, organism-based; settings: Human immunodeficiency virus 1; procedure, shortened: as §1
M = assay: Effective concentration required for antiviral activity against M cell line of macrophage cells of Human by p24 ELISA
[11] = system: Human immunodeficiency virus 2; assay: Effective concentration required for antiviral activity against HIV strain MS (HIV-2) by XTT assay; format: functional, organism-based; procedure, shortened: as §1
MT4 = assay: Effective concentration required for antiviral activity against T (HTLV-1+)cell line of MT-4 cells of Human by XTT assay; format: functional, cell-based; procedure, shortened: as §2
[12] = system: Human immunodeficiency virus; assay: Effective concentration required for antiviral activity against HIV strain 205 by XTT assay; format: functional, organism-based; settings: Human immunodeficiency virus 1; procedure, shortened: as §1
[13] = system: Human immunodeficiency virus; assay: Effective concentration required for antiviral activity against HIV strain G9106 (AZT-resistant strain) by XTT assay; format: functional, organism-based; settings: Human immunodeficiency virus 1; procedure, shortened: as §1
BxT = assay: Effective concentration required for antiviral activity against BxT cell line of 174xCEM cells of Human by XTT assay; format: functional, cell-based; procedure, shortened: as §2
[14] = system: Human immunodeficiency virus; assay: Effective concentration required for antiviral activity against HIV strain WEJO (syncytia inducing) by XTT assay; format: functional, organism-based; settings: Human immunodeficiency virus 1
CEM-SS [15] = assay: Effective concentration required for antiviral activity against HIV strain IIIB in CEM-SS cells by XTT assay; format: functional, cell-based; settings: Homo sapiens; procedure, shortened: as §1
[16] = system: Human immunodeficiency virus; assay: Effective concentration required for antiviral activity against HIV strain TP1 by XTT assay; format: functional, organism-based; settings: Human immunodeficiency virus 1; procedure, shortened: as §1
[17] = system: Human immunodeficiency virus; assay: Effective concentration required for antiviral activity against HIV strain VIHU (nonsyncytia inducing) by XTT assay; format: functional, organism-based; settings: Human immunodeficiency virus 1
[18] = system: Human immunodeficiency virus; assay: Effective concentration required for antiviral activity against HIV strain PM16 by XTT assay; format: functional, organism-based; settings: Human immunodeficiency virus 1; procedure, shortened: as §1
B(EBV+) = assay: Effective concentration required for antiviral activity against B(EBV+) cell line of AA5 cells of Human by XTT assay; format: functional, cell-based; procedure, shortened: as §2
CEM-SS [19] = assay: Effective concentration required for antiviral activity against T cell line of CEM-SS cells of Human by XTT assay; format: functional, cell-based; procedure, shortened: as §2

| Structure (SMILES) | EC50 [1] [nM] | EC50 [2] [nM] | EC50 (MT2) [nM] | EC50 [3] [nM] | EC50 [4] [nM] | EC50 [5] [nM] | EC50 [6] [nM] | EC50 [7] [nM] | EC50 (PBL) [nM] | EC50 (U-937) [nM] | EC50 [9] [nM] | EC50 [10] [nM] | EC50 (M) [nM] | EC50 [11] [nM] | EC50 (MT4) [nM] | EC50 [12] [nM] | EC50 [13] [nM] | EC50 (BxT) [nM] | EC50 [14] [nM] | EC50 (CEM-SS [15]) [nM] | other results |
| --- | --- | --- | --- | --- | --- | --- | --- | --- | --- | --- | --- | --- | --- | --- | --- | --- | --- | --- | --- | --- | --- |
| CC(C)CCCC(C)[C@H]1CC[C@H]2[C@@H]3CCC4C[C@@H](CCC=C(c5cc(Cl)c(O)c(C(=O)O)c5)c5cc(Cl)c(O)c(C(=O)O)c5)CC[C@]4(C)[C@H]3CC[C@]12C (stereo partly specified) | 69900 | 7100 | 3400 | 2200 | 48100 | 8800 | 20600 | 4300 | 44800 | 7400 | 14400 | 2100 | 19700 | 22500 | 20000 | 6700 | 6600 | 6100 | 44800 | 6800 | EC50 [8]: 1700 nM; EC50 [16]: 6500 nM; EC50 [17]: 80200 nM; EC50 [18]: 6600 nM; EC50 (B(EBV+)): 6600 nM; EC50 (CEM-SS [19]): 5100 nM |
| Cc1cn([C@H]2C[C@H](N=[N+]=[N-])[C@@H](CO)O2)c(=O)[nH]c1=O [ZIDOVUDINE] | 6 | 9 | 3 | 2 | 10 | 4 | 13 | 2 | 29 | 30 | 8 | 2 | 15 | 2 | 85 | 9 | > 100 | 55 | 18 | 4 | EC50 [16]: 6 nM; EC50 [17]: 20 nM; EC50 [18]: 11 nM; EC50 (B(EBV+)): 1 nM; EC50 (CEM-SS [19]): 95 nM |
